Compounds with a hit are over-represented: about 4.1% of the library has one in this group of screens.
MPTP block = blocks calcium-induced mitochondrial swelling; inhibition, % at 10 µM; 360,000 compounds, 1.4% hits; AID 602449; isolated mouse mitochondria, Ca2+ swelling absorbance, 30 min;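 active = inhibition of 50% or more, scaled per plate between neutral and stimulator controls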;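 note: 0% = DMSO wells given calcium and 100% = 1 mM EGTA wells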
MC4R antag cAMP = blocks human MC4R cAMP signaling; P32245; MC4R-expressing cells, MTII-stimulated cAMP, LANCE TR-FRET; inhibition, % at 6.5 µM; 360,000 compounds, 0.48% hits; AID 540295;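 active = inhibition above its plate's cutoff, the mean of tested wells on that plate plus 3 SD, cut at about 29% in these data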;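 note: 0% = Melanotan II alone and 100% = Melanotan II plus saturating MCL0020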
Target sequence (P32245 whole entry, looked up): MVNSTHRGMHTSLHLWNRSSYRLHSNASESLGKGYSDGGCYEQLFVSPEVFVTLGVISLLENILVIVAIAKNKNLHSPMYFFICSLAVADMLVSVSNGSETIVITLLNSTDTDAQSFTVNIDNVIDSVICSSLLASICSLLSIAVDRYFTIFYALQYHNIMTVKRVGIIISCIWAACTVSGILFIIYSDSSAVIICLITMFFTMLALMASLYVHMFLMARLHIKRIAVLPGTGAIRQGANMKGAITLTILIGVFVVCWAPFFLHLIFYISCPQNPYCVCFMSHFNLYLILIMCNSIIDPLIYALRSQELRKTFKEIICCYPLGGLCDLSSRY
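Test system: U2OS cells stably expressing human melanocortin 4 receptor (MC4R); also added: Melanotan II challenge; compound: 6.5 µM single dose; timing: 30-min compound preincubation, 1-h Melanotan II challenge, 1-h detection, room temperature; signal: Eu-cAMP/anti-cAMP TR-FRET, emission 671 nm; repeats: one well per compound, no replicates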
SMARCA2 act = activators of SMARCA2 function; AID 652017; MG213 cells, MMTV-luciferase reporter, dexamethasone, overnight; 370,000 compounds, 1% hits; activation, % at 9.1 µM; in the data active = activation above about 7.8%;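 note: 0% = vehicle wells and 100% = reference activator wells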
ATG4B inhibitor = ATG4B (human) cysteine protease inhibition; Q9Y4P1; ATG4B cleavage of LC3-PLA2, NBD-HPC fluorescence, 1 h; inhibition, % at 8.33 µM; 340,000 compounds, 0.51% hits; AID 504462; in the data active = inhibition above about 40%
MC4R barr agon = human MC4R agonism via beta-arrestin | P32245 | U2OS MC4R beta-arrestin complementation, luminescence; percent of melanotan II response, DMSO zero | activation, % at 8.9 µM | 360,000 compounds, 0.98% hits;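 active = activation above a per-plate cutoff, the mean activation of sample wells on that plate plus 3 SD, cut at about 8% in these data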
SMARCA2 act conf = SMARCA2 activation, confirmation screen; shares compounds with SMARCA2 act; MG213 cells, MMTV-luciferase with dexamethasone, luminescence, overnight; MG213 cells expressing E1A, Rb sequestered; DMSO wells 0%, reference activator 100%; activation, % at 9.1 µM; 3,500 compounds, 30% hits; AID 652260;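 active = activation above its plate's cutoff, the mean activation of tested wells plus 3 SD, cut at about 7.9% in these data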
VP16 Luc act = activates GAL4-VP16 luciferase, flagging SMARCA2 activator hits | shares compounds with SMARCA2 act | HEK293 GAL4-VP16 pG5luc reporter, luciferase luminescence; scaled: DMSO wells 0%, SAHA wells 100% | 3,500 compounds, 41% hits | activation, % at 9.1 µM | AID 686939;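 active = activation above the solvent-only control well mean plus 3 SD, averaged across control plates, cut at about 5.2% in these data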
Starred values were filed as active, the others as inactive; / = not tested or not shown; ! = not active in a repeat.

SMILES	MPTP block	MC4R antag cAMP	SMARCA2 act	ATG4B inhibitor	MC4R barr agon	SMARCA2 act conf	VP16 Luc act
C/C(=N\NC(=O)c1ccn(C)n1)c1cccc(NC(=O)c2ccc(C)s2)c1	-1	-8	16*	-10	1	8.0*	6.0*
c1ccc(Cn2c(-c3cncs3)nc3ccccc32)cc1	2	1	1	0	-2	/	/
CC(=O)Nc1ccc(C(=O)OCCC(C)C)cc1	0	18	8.9*	2	0	2	3
O=C1Nc2ccccc2SC1=Cc1ccccc1	0	0	4	/	-1	/	/
O=C(COC(=O)c1ccc(Cl)nc1)c1ccc2c(c1)OCCO2	0	25	10*	0	0	4	3
CCCCNC(=O)C[C@H]1C[C@@]2(C(=O)OC)C(=C[C@H](C(C)(C)C)O[C@@H]2C)N(CCc2ccc(OC)c(OC)c2)C1=O	/	/	-4	/	/	/	/
Cc1c(C)n(Cc2ccc(-c3ccccc3C(=O)O)cc2)c2ccc(C(=O)N[C@@H](C)c3ccc(Br)cc3)cc12	/	/	0	/	/	/	/
CCn1c2ccccc2c2cc(NC(=O)COC(=O)c3cc(F)ccc3C)ccc21	/	/	-3	/	/	/	/
CSc1ccc(/C=N/NC(=O)c2cc(O)cc(O)c2)cc1	7	-7	9.3*	-5	-2	9.4*	5.4*
CCCC(CCC)C(=O)O	-2	2	8.1*!	-2	-1	-1	0
CC(C)(C)C(=O)N1CCN(c2ccc(NC(=O)c3ccc([N+](=O)[O-])o3)cc2)CC1	1	-21	9.8*	-9	-2	1	4
COc1ccc2c(c1OC)C(=O)N1c3ccccc3COC21 (stereo unspecified)	-2	10	8.2*	7	-2	8.9*	9.3*
C/C(CC(=O)Nc1ccc2c(c1)OCCO2)=N\NC(=O)c1ccccn1	1	-4	9.5*	-10	-3	2	2
C[C@H]1O[C@@H](n2c3ccc(Cl)cc3c3ccc4c5cc(Cl)ccc5[nH]c4c32)[C@H](O)[C@H](O)[C@H]1O	/	/	-4	/	/	/	/
C#CCN1C(C(=O)OC)CN(CCCCCC)CCS1(=O)=O (stereo unspecified)	/	/	2	/	/	/	/
Cc1nc(NC2CCCC2)c2nnn(Cc3ccccc3)c2n1	/	/	7	/	/	/	/
CC(=O)Nc1cccc(/C(C)=N/NC(=O)c2ccc(O)cc2)c1	-1	7	8.1*	-4	-1	3	1
O=C(COC(=O)c1cc[n+]([O-])cc1)Nc1ccccc1Cl	0	-1	11*	10	1	-1	-1
COCCCNC(=O)c1ccc2nc(Cc3ccc(OC)cc3)oc2c1	0	5	11*	-4	-1	5	9.3*
COc1ccc(C(=O)Nc2ccc3c(c2)OCCO3)c(OC)c1	-1	5	14*	/	-1	7	14*
c1ccc(-c2ccc3ccccc3n2)cc1	0	-1	0	-1	-1	/	/
NC(=S)N/N=C/c1coc2c(ccc3ccccc32)c1=O	0	7	13*	30	-3	2	3
Cc1ccc2c(c1)/C(=N/OC(=O)c1ccc(F)cc1)CCS2	0	7	-5	10	5	/	/
COC(=O)C[C@H]1C=C[C@H](NC(=O)c2cccc(F)c2)[C@@H](CO)O1	6	/	-5	/	/	/	/
Cn1nccc1C(=O)N1CCN(c2ccccc2Cl)CC1	0	1	8.0*	-8	-3	1	1
SMILES	MPTP block	MC4R antag cAMP	SMARCA2 act	ATG4B inhibitor	MC4R barr agon	SMARCA2 act conf	VP16 Luc act
COc1ccc(CCNC(=O)C(=O)NCC2OCCN2C(=O)c2ccc(Cl)cc2)cc1OC (stereo unspecified)	0	4	9.5*	-8	-3	0	1
O=C(CN(c1cccc([N+](=O)[O-])c1)S(=O)(=O)c1ccccc1)NCc1cccnc1	0	0	0	-4	-2	/	/
Cc1cc(C)cc(C(=O)N2CC(=O)Nc3ccccc32)c1	-8	-23	-2	-1	0	/	/
COCCNC(=S)Nc1ccc(N2CCOCC2)c(S(=O)(=O)Nc2ccccc2OC)c1	-2	-4	16*	-7	-1	6	-1
COc1ccccc1CC(=O)NC1CCCCCC1	0	4	-3	0	-1	/	/
COc1cc(/C=N/NC(=O)c2ccccc2O)ccc1OCC(=O)Nc1ccccc1	-2	0	2	4	1	/	/
Cc1ccc2c(c1)/C(=N/OS(=O)(=O)c1ccccc1)CCS2	2	3	-2	11	-1	/	/
c1ccc(-c2csc(CN3CCCCC3)n2)cc1	-2	4	14*	-11	1	8.1*	15*
Cc1ccc(CN2CC=CS2(=O)=O)cc1	/	/	-2	/	/	/	/
COc1ccc2sc3cccc(NCCN(C)C)c3c(=O)c2c1	3	/	29*	/	/	40*	4
Cc1ccc2cc(NC(=O)c3cccc(F)c3)ccc2n1	1	3	8.1*	-14	1	19*	5
COc1ccc(C2CC(=O)C(c3ccc(Cl)c(Cl)c3)=CN2Cc2ccccc2)cc1 (stereo unspecified)	/	/	-6	/	/	/	/
O=C(Nc1cccc(Cl)c1)c1ccc2c(c1)OCCO2	0	15	9.0*	-5	0	6	8.7*
COc1cccc(C(=O)NCCSc2ccc(C)cc2)c1	1	2	-1	-7	0	/	/
CC1CN(C(=O)CCC(=O)NC(C)c2ccccc2)c2cc(Cl)ccc2O1 (stereo unspecified)	-4	-1	8.3*	-2	-1	-2	2
Cc1cc(N2CCNC[C@H]2C)ccc1N1CCN(Cc2ccccc2)[C@H](C)C1	/	/	0	/	/	/	/
CCCCN1C(=O)C(CC(=O)NCCCN(C)C)CC(C(=O)N(C(C)C)C(C)C)=C1C (stereo unspecified)	1	/	13*	/	/	8	0
O=C(Nc1cccc([N+](=O)[O-])c1)c1ccc([N+](=O)[O-])o1	-3	3	15*	/	-1	19*	2
CN(Cc1ccco1)C(=O)CCc1nc2sc3c(c2c(=O)[nH]1)CCCC3	0	0	8.2*	-3	0	2	0
O=C(Nc1ccc2ccccc2c1)c1cccc(F)c1	2	-3	9.4*	-2	2	3	11*
CCSc1n[nH]c(=O)n1C	/	/	-4	/	/	/	/
Brc1ccc(Cn2c(-c3cncs3)nc3ccccc32)cc1	2	-10	8.8*	-2	1	7	2
COc1ccc2[nH]c3c(c2c1)CCNC3=O	1	0	2	-6	-1	/	/
COC(=O)[C@]12C[C@H](CC(=O)N3CCC(c4ccccc4)CC3)C(=O)N(Cc3cccc4ccccc34)C1=C[C@H](C(C)C)O[C@@H]2C1CC1	/	/	-3	/	/	/	/
COc1ccc(C(C)(O)c2nc(-c3ccccc3OC)cs2)cc1 (stereo unspecified)	2	-3	5	/	-2	/	/

Compound activity from PubChem BioAssay.
